Measurements from ChEMBL document CHEMBL3875220, “Development of new inhibitors for N-acylethanolamine-hydrolyzing acid amidase as promising tool against bladder cancer” (Bioorg Med Chem, 2017).
Calls of active or inactive are those of the source. The calls are words filed in the database; no cut-off is given here.

Tests used:
[1] = biological target: T1, N-acylethanolamine-hydrolyzing acid amidase (Homo sapiens, UniProt Q02083); experiment: (§1) Inhibition of recombinant human NAAA using PAMCA as substrate preincubated for 30 mins followed by substrate addition measured every 3 mins for 2.5 hrs by fluorescence HTS method
T1 sequence (Q02083 whole entry): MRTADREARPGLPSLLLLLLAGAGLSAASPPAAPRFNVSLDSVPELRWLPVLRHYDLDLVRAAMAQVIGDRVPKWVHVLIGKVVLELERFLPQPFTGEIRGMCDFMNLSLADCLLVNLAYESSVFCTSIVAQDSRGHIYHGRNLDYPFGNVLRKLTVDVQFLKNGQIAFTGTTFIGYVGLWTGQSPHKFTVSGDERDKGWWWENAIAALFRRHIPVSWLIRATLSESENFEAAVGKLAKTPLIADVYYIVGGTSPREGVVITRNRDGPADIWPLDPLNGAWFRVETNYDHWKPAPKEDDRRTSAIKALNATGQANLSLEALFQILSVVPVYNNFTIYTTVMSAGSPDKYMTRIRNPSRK
Summary of the method: (§2)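 Human recombinant NAAA (25 ng, purity >95%) was used in 100 mM sodium acetate buffer and preincubated with inhibitor in DMSO for 30 min at room temperature. PAMCA was then added to a final 10 µM. Released 7-amino-4-methylcoumarin fluorescence was read at 460 nm every 3 min. […] Linearity was checked at 5–100 µM over 5 h.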

[2] = biological target: T2, N-acylethanolamine-hydrolyzing acid amidase (Homo sapiens) (UniProt Q02083); experiment: as §1; summary of the method: as §2
T2 sequence (whole entry): T1 sequence (Q02083 whole entry)

[3] = Antiproliferative activity against human RT112 cells after 72 hrs by MTT assay; assay type: functional, cell-based; details: RT-112, 72 h
Summary of the method: (§3)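 Human bladder cancer cells were kept in RPMI 1640 with 10% FBS and penicillin/streptomycin at 37 °C, 5% CO₂. They were seeded at 5 × 10³ cells/well and exposed to serial log dilutions from 100 to 0.1 µM for 72 h, with DMSO for controls. Read-out was MTT, with formazan dissolved in DMSO and read at 570 nm. IC50 was the concentration inhibiting 50% relative to untreated controls. Three or more experiments in triplicate; mean ± SD.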

[4] = biological target: T2, N-acylethanolamine-hydrolyzing acid amidase (Homo sapiens); experiment: Competitive inhibition of recombinant human NAAA at 100 uM in presence of varying levels of PAMCA as substrate preincubated for 30 mins followed by substrate addition measured every 3 mins for 2.5 hrs by Lineweaver-Burk plot analysis
Summary of the method: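 Human recombinant NAAA was used with PAMCA as substrate at varying concentrations, using the fluorescence assay in acetate buffer. Vmax and KM were derived from Michaelis–Menten fits, and inhibition mode was assigned from Lineweaver–Burk plots of 1/V against 1/[PAMCA].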

[5] = Antiproliferative activity against human RT4 cells after 72 hrs by MTT assay; assay type: functional, cell-based; details: RT-4, 72 h; summary of the method: as §3
[6] = Antiproliferative activity against human 5637 cells after 72 hrs by MTT assay; assay type: functional, cell-based; details: Homo sapiens, 5637, 72 h; summary of the method: as §3
[7] = biological target: T2, N-acylethanolamine-hydrolyzing acid amidase (Homo sapiens); experiment: Reversible inhibition of recombinant human NAAA at 50 to 100 uM preincubated for 20 mins followed by 20-fold dilution and PAMCA substrate addition by fluorescence HTS method
Summary of the method: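 Reversibility test: human recombinant NAAA was incubated with inhibitor at 50 or 100 µM final for 20 min. The mixture was diluted twenty-fold and fresh inhibitor added (2.5–50 µM for the 50 µM series, 5–100 for the 100 µM series). The reaction was started with PAMCA and fluorescence was read. Activity was compared between the paired conditions.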

[8] = biological target: T2, N-acylethanolamine-hydrolyzing acid amidase (Homo sapiens); experiment: Inhibition of recombinant human NAAA at 5 to 100 uM using PAMCA as substrate preincubated for 30 mins followed by substrate addition measured every 3 mins for 5 hrs by fluorescence HTS method; summary of the method: as §2
[9] = (§4) Anti-migratory activity against human RT112 cells at 40 nM after 24 hrs by wound healing assay relative to control; assay type: functional, RT-112
Summary of the method: (§5)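 RT112 cells seeded at 5 × 10⁵ cells/well to give a sub-confluent monolayer, then scratched (~1 mm wide). Debris was removed and medium replaced with medium containing inhibitor at 40 nM, with DMSO only for controls. Phase-contrast images were taken at 0 and 24 h. Wound closure was calculated as the initial wound area minus the cell-free area remaining at 24 h. Three or more experiments in triplicate; mean ± SD; Student's t-test.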

[10] = tested on: HT-1376; experiment: Antiproliferative activity against human HT-1376 cells after 72 hrs by MTT assay; assay type: functional, cell-based; details: HT-1376, 72 h; summary of the method: as §3
[11] = biological target: T2, N-acylethanolamine-hydrolyzing acid amidase (Homo sapiens); experiment: Inhibition of NAAA in human RT112 cells assessed as increase in N-palmitoylethanolamide level at 40 uM after 24 hrs by HPLC-MS/MS analysis; assay type: cell-based; details: RT-112
Summary of the method: (§6)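 RT112 cells were treated with 40 µM inhibitor for 24 h. Cells and supernatant were pooled (1 ml) and spiked with d4-SEA and d4-LNEA internal standards. Protein was precipitated with cold acetone, and the supernatant was purified by SPE and stored at −80 °C. NAEs were quantified by LC-TripleTOF MS and reported in ng/ml as mean ± SD.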

[12] = biological target: T2, N-acylethanolamine-hydrolyzing acid amidase (Homo sapiens); experiment: Inhibition of NAAA in human RT112 cells assessed as increase in N-oleoylethanolamide level at 40 uM after 24 hrs by HPLC-MS/MS analysis; assay type: cell-based; details: RT-112; summary of the method: as §6
[13] = biological target: T2, N-acylethanolamine-hydrolyzing acid amidase (Homo sapiens); experiment: Inhibition of NAAA in human RT112 cells assessed as increase in N-stearoylethanolamide level at 40 uM after 24 hrs by HPLC-MS/MS analysis; assay type: cell-based; details: RT-112; summary of the method: as §6
[14] = tested on: RT-112; experiment: as §4; assay type: functional; summary of the method: as §5

Row | Compound | IC50 [1] [µM] | inhibition [2] | inhibition [4] | inhibition [7] | inhibition [8] | IC50 [10] [µM] | inhibition [11] | inhibition [12] | inhibition [13] | IC50 [3] [µM] | IC50 [5] [µM] | IC50 [6] [µM] | Activity [9] [%] | Activity [14]
1 | CCCCCCCCCCCCCCCCNC(=O)[C@H](O)c1ccccc1 | 20 | Dose-dependent effect | Active | Active |  |  |  |  |  | 28.3 | 3.5 | 25 |  | 
2 | CCCCCCCCCCCCCCCCNC(=O)[C@@H](O)c1ccccc1 | 78 | Dose-dependent effect |  |  |  |  |  |  |  | 25 | > 100 | 18.8 |  | 
3 | CCCCCCCCCCCCCCCCNC(=O)c1cc(O)ccc1O | 38 | Dose-dependent effect | Active |  |  | 9.5 | Active | Active | Active | 7 |  | 7.25 | 80 | 
4 | CCCCCCCCCCCCCCCNC(=O)CCO | 34 |  | Active | Active | Active |  | Active | Active | Active | 58.3 |  | 40 |  | Active

Further lines, with some results ahead:

Row | IC50 [1] [µM] | inhibition [2] | inhibition [4] | inhibition [7] | inhibition [8] | IC50 [10] [µM] | inhibition [11] | inhibition [12] | inhibition [13] | Compound | IC50 [3] [µM] | IC50 [5] [µM] | IC50 [6] [µM] | Activity [9] [%] | Activity [14]
5 | 98 | Dose-dependent effect |  |  |  |  |  |  |  | CCCCCCCCCCCCCCCCNC(=O)c1ccncc1 | 76.2 | 41.7 | 51.2 |  | 
6 | 45 |  |  |  | Active |  |  |  |  | CCCCCCCCCCCCCCCCNC(=O)c1ccccc1 |  |  | 45 |  | 
7 | > 100 |  |  |  |  |  |  |  |  | CCCCCCCCCCCCCCCNC(=O)c1ccc2ccccc2c1 |  |  |  |  | 
8 | 11 | Dose-dependent effect | Active |  |  | 10.2 | Active | Active | Active | CCCCCCCCCCCCCCCCNC(=O)c1ccccc1O | 5.75 | 63.3 | 11.2 | 50 | 
